# Measurements taken from the EternaBench riboswitch data.
# Test system: MS2 coat protein
# Assay: apparent Kd, MS2 coat protein; higher = weaker binding; RNA-MaP array; FMN 200 µM where present
# Procedure, shortened: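 Two titrations, one without ligand and one with constant ligand, were run with SNAP-549-labelled MS2 coat protein from 0.7 or 1.5 nM, doubling to 3 µM. The targets were designs transcribed by stalled E. coli RNA polymerase on Illumina sequencing-chip clusters, in 100 mM Tris-HCl pH 7.5, 80 mM KCl, 4 mM MgCl2, BSA, DTT, yeast tRNA and Tween-20. The apparent Kd is the median of filtered per-cluster binding-curve fits, with green signal normalised to red-channel RNA signal and control-cluster median Fmax.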
# [1] = designed as: OFF switch for flavin mononucleotide, no ligand
# [2] = ligand present: flavin mononucleotide, designed as: OFF switch for flavin mononucleotide
# [3] = designed as: ON switch for flavin mononucleotide, no ligand
# [4] = ligand present: flavin mononucleotide, designed as: ON switch for flavin mononucleotide
Sequence,apparent Kd [1] [nM],apparent Kd [2] [nM],apparent Kd [3] [nM],apparent Kd [4] [nM]
UUGAGGUCAGGAUAUGCAUGGCGGGACUUGCGUCGUGGCGUGCAGAAGGGACAUGAGGAUCACCCAUGUGGAGG,176,233,,
CUGAGCUGAGGAUAUACAUGAGGAUCACCCAUGUGUUCCAGCUUGCGUACAGGCAGAUGUAGAAGGCAGUUCGG,41.4,102,,
ACAUGAGGAUCACCCAUGUUAAACGAGGAUAUAUGACUGCACAUGAGGUUCACCCAUGUUCUGCCGUAGAAGGUGUAAAUAAUU,,,43.3,42.8
GUUUGUUUUUAGAAGGUGCCGGCGAGAGCCGCAACAUGAGGAUCACCCAUGUGUCGGUGACGACGCAAGGAUAUGGAGGUGGAU,,,127,77.8
AUCCUGCGAGGAUAUACAUAGUGACGUCUGUUAGGUCUCAAACAUGAGGAUCACCCAUGUAGAAGGUGCGUCAC,19.4,18.2,,
CUUUUGUGAGGAUAUCAGUAGUUAAUAAAUAAAAUUACUACUGAGAAGGCACAUGAGGAUCACCCAUGUUCCUC,37.1,211,,
GCCAGGGAUUCAGGAUAUAUUAGCCGAGGCCGCGUAGAAGGGAAAUCCUGACAUGAGGAUCACCCAUGUCGACCCGCCUUCCUA,,,46.7,45.6
UUUUGACAUGAGGAUCACCCAUGUGAGGAUAUGAUGCGAUCGUCGAAAGACGAUAGCAUCAGAAGGCACAUAUG,112,336,,
UGUUUGGGAGGAUAUCCAAUAUAUGACAUGAGGAUCACCCAUGUUUCCACUCGUACCUCCGGAGAAGGCCCUGCGU,24.7,22,,
AGGUGUCCUGAGAGAUUUCUCCACAUGAGGAUCACCCAUGUAGAGGAUAUCGACGCUGUGCGGUUCGAGAAGGCUACACUAAUU,6.85,42.4,,
GAUUGACAUGAGGAUCACCCAUGUGAGGAUAUCGGCCGGACCUUGUUAGCUUCCAUCGCGAGAAGGUACAUAGG,18.9,18.4,,
UACGUACAGAAGUACUCCGGGUCCAGAAGGGACAUGAGGAUCACCCAUGUACCGUUGAUUGCUUGUCAGGAUAUGGACCCAGCC,7.76,29,,
GGAUCUGCAGGAUAUAUAAAAUGGCGUGAUGGAUUGUCUGUACAUGAGGAUCACCCAUGUAGAAGGGCGUUCCA,29.1,58.3,,
CGCUGUCUCGCAGGAUAUGCAUUGGAUUACAAUGCAGAAGGGCGAUUACAUGAGGAUCACCCAUGUGUUGACAGUGAAGAAGAU,,,113,25.5
GGGCCCGGAGGAUAUACAUGAGGAUCACCCAUGUAUGUGUGUGUUAUUGCGCGCGCGUGUAGAAGGCCGGGCCC,19.9,80.2,,
AGCAUGUAAGGAUAUGCAACACAGCUUUCAAUCGCUGUGCCGCAGAAGGUACAUGAGGAUCACCCAUGUGCUCC,85.5,91.2,,
AAGCAACAUGAGGAUCACCCAUGUAGCAGGGUCAGAGGAUAUUUGAGCUUGGCGAGGGUUAAAGAAGGUUGAUAUC,,,38.8,43.6
UCGACCAGCGCCAGUCGAACAUGAGGAUCACCCAUGUACUCCAGAAGGCCGCCCAAGAACGGAGUGGAGGAUAUGGAGGUUCUC,,,37.7,33.2
UGGUCAUGAUCAGGAUAUUAACAUGGGCUACAUUAAGAAGGGAUAGUGAGAUACGAACUGAAACAUGAGGAUCACCCAUGUGUU,,,170,107
GGGCCGUAGUAGAAGGGAUAUACGAUUGGUAUAUCAGGAUAUACAUGAGGAUCACCCAUGUUCUAACAGUGAUAGUCCUCCCUA,23,54.8,,
GUUUUUCCUCAUGUACAUGAGGAACAUGAGGAUCACCCAUGUAGAAGGAUUUCCCUUAAAUUAAGAUAGGAUAUACAUAUAUUU,102,59.3,,
CCGGAGACGGGUAGCCUGACAUGAGGAUCACCCAUGUAAUACGAGGAUAUGGAUCCUAAUUGGAUCCAGAAGGUGUCAGGCUAC,,,908,729
AAAAUCAAAUGAGGAUAUUCAUACACUACAUACGGAGAAGGCAUACAAUCAUGAGGACAUGAGGAUCACCCAUGUUGUGACCAU,,,29.9,20.9
GUCAGCUCGUGAGGAUAUACAACACUGCUUCGGCAGGGUAUUAAGAUCACAUGAGGAUCACCCAUGUAGAAGGCACGAGCUGAU,12.7,173,,

Sequence,apparent Kd [1] [nM],apparent Kd [2] [nM],apparent Kd [3] [nM],apparent Kd [4] [nM]
GUACUGAGGCUUUGCUUUAGUCGUACAUGAGGAUCACCCAUGUAGGAUAUGGUAGGCUUUGCUUACCAGAAGGACAGAGUGAUC,168,85.7,,
AUCAGCUCGUCAGGAUAUACGUCACUGCGUCAGCAGUGUGGUAAGAUCACAUGAGGAUCACCCAUGUAGAAGGGACGUGCUGAU,13.3,314,,
GUCGGAAACGACAAAAGUAGCAUACGAGAAGGUUGAUCCAAGACAUGAGGAUCACCCAUGUAGAUAGAGGAUAUUGAAUGCUAC,,,310,244
CAAUUCCGAGGAUAUACAUGAGGAUCACCCAUGUCGGGCCUCAGCGUUUAGCGCCUAAGUAGAAGGUGGGUUUC,42.9,40.4,,
AGAAACUACGAGAAGGACAUAUGAUUCUUCAGAUACAUGAGGAUCACCCAUGUAGGAUAUCGUAGUUUCAGGAUCGUGAGAUCA,14,97.7,,
GUCCGGCGUGUAGGAUAUGGAUCCGAUUAGGAUCCAGAAGGACAUGAGGAUCACCCAUGUACAUGUAAACAGUCAUCACCGGAC,6.4,7.41,,
UGGUACUAGGGAGGAUAUGGGAAGAUACAUGAGGAUCACCCAUGUUUAAGAAUGCCGAGAGGCAACUAGAAGGCCCUAGGACCU,,,434,18.5
UCCUCACAUGAGGAUCACCCAUGUGAGGAUAUCAGCGCGUACGGGUUUCCGUAGUGUUUGAGAAGGCAUUUGGG,16.6,29,,
UGCAUGUAAGGAUAUGCAUCCGCCAAAGAACCGGCGCCACAGCAGAAGGUACAUGAGGAUCACCCAUGUGUCCC,15.1,29.1,,
UUUACGGGAGGAUAUACAUGAGGAUCACCCAUGUAACGGUGUGUAAUAUAUAUUGCGUGUAGAAGGUUUGUGGG,79.3,78.6,,
CCCGUGUUAGGAUAUACGGCACACCCGCCAGCGGGUAUAUAGUAGAAGGAACAUGAGGAUCACCCAUGUAUAGC,16.1,46.6,,
AAAUAAAUCACAGGAUAUCUAGGGAUACAUGAGGAUCACCCAUGUUUGCAAAGAGAAGGGUGACAGUAUUAUCAGAUCAACAAU,,,210,38.1
GAGCCCUAAGGAUAUAGAAGGUCCAACAUGAGGAUCACCCAUGUACGGUGUGGACGUGGGCUAGAAGGUGGAACUU,188,147,,
UACCUGAGGCCAAGCUUUAGGUAUACAUGAGGAUCACCCAUGUAGGAUAUGGUAGGCUUUGCUUACCAGAAGGACAUGUUAAUU,19,64.9,,
GGGCCCGAGGUGAGGAUAUUGUGCAUGGCGAGUGACAAGAAGGUACAUGAGGAUCACCCAUGUGAUACCGACCU,451,371,,
AGAUCCUGAGUCAGGAUAUAGAGGCGAAAGCCUGGCUAGAAGGGACAUGAGGAUCACCCAUGUGGGUUCGUGCC,20.2,66.5,,
UGGGAGCGAUAGAAGGCCGGGUUUCACAUGAGGAUCACCCAUGUGCGGGCCCUCUGUUGAAGGCUGGAGGAUAUAUCGUGCGGA,14.5,7.39,,
UUACUACAUGUAGGAUAUGCGUGGCGAAGCUAUGCAGAAGGACAUGAGGAUCACCCAUGUUUUAGCGUCUGCGUACAGAUGCGU,19,28.4,,
UAGGACGAACAGUGCCGUGGAACGAAGGAUAUACAGGGACGUCGGCUCACAUGAGGAUCACCCAUGUAGAAGGUCGACACGCGC,8.91,48.3,,
GUAGCAUACCGAGGAUAUUCACCGGAAAACCGGACAUGAGGAUCACCCAUGUGGCGAAAGCCUUGGGAGAAGGCGGAAUGCUAC,,,135,19.9
CAGAAGUCAGGAUAUCCUGCUCGUCACUUGCGUGAUGAGUAGGAGAAGGGACAUGAGGAUCACCCAUGUAAAGU,68.9,95,,
UUAAUUAAUUAAUUCGUCAAUUACAUGAGGAUCACCCAUGUAUAGGAUAUGCAGUGGAAUACACUGCAGAAGGAUACAUAGACG,22.6,41.5,,
AGAAACUACGAGAAGGACAUAUGGUACUUCAGAUACAUGAGGAUCACCCAUGUAGGAUAUCGUAGUUUCAGGAUCGUGAGAUCA,9.58,42.6,,
ACUUCCCAGGAGAAGGGACAAGGCGGAGCCCGUACAUGAGGAUCACCCAUGUCAGGAUAUCCAUGCCGGAAGCUAACCCAGUUA,6.42,10.1,,
